Experiment [1] addresses T1, Alpha-2A adrenergic receptor (Homo sapiens, UniProt P08913).
T1 sequence (P08913 whole entry): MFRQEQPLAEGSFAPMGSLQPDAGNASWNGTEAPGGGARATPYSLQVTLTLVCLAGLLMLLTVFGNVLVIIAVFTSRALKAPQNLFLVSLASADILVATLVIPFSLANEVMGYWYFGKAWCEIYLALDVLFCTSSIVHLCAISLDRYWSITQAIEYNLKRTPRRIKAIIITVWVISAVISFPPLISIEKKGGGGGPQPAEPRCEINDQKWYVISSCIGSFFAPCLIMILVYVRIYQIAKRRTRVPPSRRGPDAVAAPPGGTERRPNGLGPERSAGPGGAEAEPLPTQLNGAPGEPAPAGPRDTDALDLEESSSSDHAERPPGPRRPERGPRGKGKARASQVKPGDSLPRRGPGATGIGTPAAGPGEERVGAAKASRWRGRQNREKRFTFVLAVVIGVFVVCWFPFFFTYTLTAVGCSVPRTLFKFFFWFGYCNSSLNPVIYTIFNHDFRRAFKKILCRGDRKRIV
In words: Displacement of [3H]RX821002 from human alpha-2A adrenergic receptor […] in HEK293T cell membrane incubated for 2 hrs by scintillation counting analysis. It is filed as cell membranes. Put shortly: (§1)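 Transiently transfected HEK293T membranes in 50 mM Tris, pH 7.4. α2A: 10 μg/well, 0.5 nM [3H]RX821002, nonspecific with 10 μM RX821002. μOR: 6 μg/well, 0.3 nM [3H]diprenorphine, nonspecific with 10 μM naloxone. Ki from IC50 by Cheng–Prusoff.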
For orientation: Displacement assays read how much labelled ligand stays bound in the presence of the test substance.

For experiment [2], the target named is Mu-type opioid receptor (Homo sapiens, UniProt P35372). In words: Displacement of [3H]diprenorphine from human mu-opioid receptor […] in HEK293T cell membrane incubated for 2 hrs by scintillation counting analysis. It is filed as cell membranes. In a few lines:
as §1

Experiment [3] concerns the target T2, Muscarinic acetylcholine receptor M4 (Homo sapiens, UniProt P08173).
T2 sequence (P08173 whole entry): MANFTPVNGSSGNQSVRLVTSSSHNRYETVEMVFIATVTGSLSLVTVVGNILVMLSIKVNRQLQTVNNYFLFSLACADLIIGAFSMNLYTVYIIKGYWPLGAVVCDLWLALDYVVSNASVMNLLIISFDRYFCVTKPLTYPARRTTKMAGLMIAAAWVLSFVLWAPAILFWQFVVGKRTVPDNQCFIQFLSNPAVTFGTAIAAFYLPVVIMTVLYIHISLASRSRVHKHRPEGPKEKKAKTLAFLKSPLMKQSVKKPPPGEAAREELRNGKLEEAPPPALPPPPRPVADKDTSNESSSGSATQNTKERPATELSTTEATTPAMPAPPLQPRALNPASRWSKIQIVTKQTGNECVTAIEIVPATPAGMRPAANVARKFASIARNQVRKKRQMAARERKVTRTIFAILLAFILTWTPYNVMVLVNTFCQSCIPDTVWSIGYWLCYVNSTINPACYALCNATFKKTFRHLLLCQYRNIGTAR
In words: Displacement of [3H]N-methylscopolamine from human muscarinic acetylcholine M4 receptor stably expressed in CHO cells by radioligand competition binding based analysis. It counts as cell-based. Put shortly:
(§2)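 Whole CHO cells stably expressing hM1–hM5, competed against [3H]N-methylscopolamine. Kd/applied concentrations in nM: M1 0.17/0.2, M2 0.10/0.2, M3 0.12/0.2, M4 0.052/0.1, M5 0.20/0.3.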

Experiment [4] deals with Histamine H1 receptor (Homo sapiens, UniProt P35367).
In experiment [5] the target is T3, 5-hydroxytryptamine receptor 1A (Homo sapiens, UniProt P08908).
T3 sequence (P08908 whole entry): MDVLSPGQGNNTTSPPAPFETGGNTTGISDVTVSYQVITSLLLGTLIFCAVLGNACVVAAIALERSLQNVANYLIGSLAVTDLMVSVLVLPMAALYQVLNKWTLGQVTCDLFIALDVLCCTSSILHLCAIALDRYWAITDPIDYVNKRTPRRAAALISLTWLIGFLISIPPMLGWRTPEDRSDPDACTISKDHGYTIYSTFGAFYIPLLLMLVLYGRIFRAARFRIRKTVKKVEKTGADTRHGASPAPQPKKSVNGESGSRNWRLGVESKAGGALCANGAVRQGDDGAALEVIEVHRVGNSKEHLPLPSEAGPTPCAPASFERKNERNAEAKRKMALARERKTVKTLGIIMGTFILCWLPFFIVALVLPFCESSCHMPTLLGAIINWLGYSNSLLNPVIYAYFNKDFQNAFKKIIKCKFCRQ
Kind of experiment: Displacement of […] from human 5HT1A stably expressed in HEK293T cell membrane incubated for 2 hrs by scintillation counting analysis. It counts as cell membranes.

Experiment [6] addresses Histamine H3 receptor (Homo sapiens, UniProt Q9Y5N1). In words: Displacement of [3H]UR-PI294 from human histamine H3 receptor stably expressed in baculovirus infected Sf9 cell membrane co-expressing G-alphai2 and G-beta1gamma2 incubated for 60 mins by scintillation counting analysis. It is filed as cell membranes. In a few lines:
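hH3R + Gαi2 + Gβ1γ2 expressed in Sf9 membranes. […] Mean ± SEM from N independent experiments in triplicate.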

Experiment [7] has as its target D(2) dopamine receptor (Homo sapiens, UniProt P14416). It counts as functional, cell-based, HEK293T.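 Also: agonist mode, β-arrestin2 recruitment to the human D2 long isoform stably expressed in HEK293T cells, read by split luciferase complementation.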
Experiment [8] addresses D(1A) dopamine receptor (Homo sapiens, UniProt P21728). In words: Displacement of [3H]SCH23390 from human D1 receptor stably expressed in HEK293T cells co-expressing luciferase and CEK incubated for 60 mins by scintillation counting analysis. It counts as cell-based.
Experiment [9] addresses Muscarinic acetylcholine receptor M3 (Homo sapiens, UniProt P20309). In words: Displacement of [3H]N-methylscopolamine from human muscarinic acetylcholine M3 receptor stably expressed in CHO cells by radioligand competition binding based analysis. It is filed as cell-based. In a few lines: as §2
Experiment [10] deals with T4, Muscarinic acetylcholine receptor M1 (Homo sapiens, UniProt P11229).
T4 sequence (P11229 whole entry): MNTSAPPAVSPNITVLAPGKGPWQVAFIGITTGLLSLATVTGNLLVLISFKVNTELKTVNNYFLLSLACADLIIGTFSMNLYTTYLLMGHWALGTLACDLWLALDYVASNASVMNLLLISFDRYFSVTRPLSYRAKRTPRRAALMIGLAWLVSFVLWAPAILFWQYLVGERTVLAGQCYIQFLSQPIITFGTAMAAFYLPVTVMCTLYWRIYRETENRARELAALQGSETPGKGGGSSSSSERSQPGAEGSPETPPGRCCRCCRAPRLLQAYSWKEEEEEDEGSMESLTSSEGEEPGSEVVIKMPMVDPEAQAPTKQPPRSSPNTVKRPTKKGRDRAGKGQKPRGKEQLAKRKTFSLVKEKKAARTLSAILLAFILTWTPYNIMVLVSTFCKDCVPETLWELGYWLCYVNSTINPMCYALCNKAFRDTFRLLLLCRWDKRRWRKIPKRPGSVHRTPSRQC
Kind of experiment: Displacement of [3H]N-methylscopolamine from human muscarinic acetylcholine M1 receptor stably expressed in CHO cells by radioligand competition binding based analysis. It counts as cell-based. In a few lines:
as §2

This note sets out measurements from ChEMBL document CHEMBL5149991 (J Med Chem, 2021).

Bounds are passed on as bounds.

Muscarinic acetylcholine receptor M3, sequence (P20309 whole entry): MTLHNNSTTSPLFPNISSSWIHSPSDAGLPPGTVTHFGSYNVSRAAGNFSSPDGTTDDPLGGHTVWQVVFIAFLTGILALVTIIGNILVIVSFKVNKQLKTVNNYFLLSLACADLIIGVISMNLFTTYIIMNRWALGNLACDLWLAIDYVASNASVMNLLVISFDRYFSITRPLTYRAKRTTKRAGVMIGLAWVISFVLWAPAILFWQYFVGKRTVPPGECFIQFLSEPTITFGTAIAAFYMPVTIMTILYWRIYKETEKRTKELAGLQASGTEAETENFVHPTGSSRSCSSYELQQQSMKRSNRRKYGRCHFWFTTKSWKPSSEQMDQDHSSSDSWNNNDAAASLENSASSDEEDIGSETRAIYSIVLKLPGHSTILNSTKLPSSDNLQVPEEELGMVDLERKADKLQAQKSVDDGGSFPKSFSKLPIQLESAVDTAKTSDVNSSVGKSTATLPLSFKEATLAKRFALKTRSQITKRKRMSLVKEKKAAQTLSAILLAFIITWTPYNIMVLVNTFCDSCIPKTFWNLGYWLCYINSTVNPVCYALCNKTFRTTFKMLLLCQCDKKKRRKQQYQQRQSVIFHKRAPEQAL
D(2) dopamine receptor, sequence (P14416 whole entry, canonical isoform): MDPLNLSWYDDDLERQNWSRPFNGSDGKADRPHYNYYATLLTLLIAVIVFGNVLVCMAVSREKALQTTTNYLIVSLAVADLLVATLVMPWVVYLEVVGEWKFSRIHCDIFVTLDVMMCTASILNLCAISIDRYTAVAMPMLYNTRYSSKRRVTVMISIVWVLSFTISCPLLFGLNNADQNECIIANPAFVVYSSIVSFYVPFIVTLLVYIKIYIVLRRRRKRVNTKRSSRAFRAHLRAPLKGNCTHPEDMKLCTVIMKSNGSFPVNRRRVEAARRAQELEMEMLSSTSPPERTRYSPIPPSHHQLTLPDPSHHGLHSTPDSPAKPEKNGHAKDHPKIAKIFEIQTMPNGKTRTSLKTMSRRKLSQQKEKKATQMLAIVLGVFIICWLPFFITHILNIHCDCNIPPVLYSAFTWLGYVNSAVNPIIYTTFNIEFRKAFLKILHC
Histamine H3 receptor, sequence (Q9Y5N1 whole entry): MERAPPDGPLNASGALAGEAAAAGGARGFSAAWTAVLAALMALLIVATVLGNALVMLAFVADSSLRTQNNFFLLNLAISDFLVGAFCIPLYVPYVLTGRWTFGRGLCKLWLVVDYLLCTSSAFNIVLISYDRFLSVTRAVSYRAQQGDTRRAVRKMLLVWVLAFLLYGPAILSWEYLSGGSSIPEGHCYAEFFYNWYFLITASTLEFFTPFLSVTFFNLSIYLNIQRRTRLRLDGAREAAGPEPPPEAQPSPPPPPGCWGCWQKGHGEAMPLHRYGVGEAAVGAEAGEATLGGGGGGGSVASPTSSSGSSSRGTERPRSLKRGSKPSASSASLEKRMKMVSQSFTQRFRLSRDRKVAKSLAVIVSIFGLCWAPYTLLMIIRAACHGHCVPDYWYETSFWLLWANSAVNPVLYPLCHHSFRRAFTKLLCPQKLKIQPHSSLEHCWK
Mu-type opioid receptor, sequence (P35372 whole entry): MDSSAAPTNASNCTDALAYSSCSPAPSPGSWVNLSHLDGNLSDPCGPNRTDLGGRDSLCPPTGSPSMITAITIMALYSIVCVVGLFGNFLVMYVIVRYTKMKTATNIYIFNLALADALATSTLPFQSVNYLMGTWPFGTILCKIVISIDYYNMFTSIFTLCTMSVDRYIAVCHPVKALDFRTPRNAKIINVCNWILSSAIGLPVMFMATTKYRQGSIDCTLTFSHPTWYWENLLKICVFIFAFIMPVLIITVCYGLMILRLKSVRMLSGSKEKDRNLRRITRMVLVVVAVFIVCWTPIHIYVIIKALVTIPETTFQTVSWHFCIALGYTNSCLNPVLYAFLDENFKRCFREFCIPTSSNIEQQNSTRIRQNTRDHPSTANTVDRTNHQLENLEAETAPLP
D(1A) dopamine receptor, sequence (P21728 whole entry): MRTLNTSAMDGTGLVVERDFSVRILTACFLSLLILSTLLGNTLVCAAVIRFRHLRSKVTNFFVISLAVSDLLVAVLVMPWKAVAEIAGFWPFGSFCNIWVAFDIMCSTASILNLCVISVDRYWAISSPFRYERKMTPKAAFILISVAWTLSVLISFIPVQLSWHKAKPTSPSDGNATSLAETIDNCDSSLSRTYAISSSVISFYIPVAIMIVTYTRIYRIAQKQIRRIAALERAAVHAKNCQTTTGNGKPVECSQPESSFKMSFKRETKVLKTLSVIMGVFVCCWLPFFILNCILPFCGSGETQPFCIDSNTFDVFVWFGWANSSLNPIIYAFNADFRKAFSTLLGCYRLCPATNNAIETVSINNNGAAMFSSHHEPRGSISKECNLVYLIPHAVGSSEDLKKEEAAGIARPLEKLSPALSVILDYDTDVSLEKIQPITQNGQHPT
Histamine H1 receptor, sequence (P35367 whole entry): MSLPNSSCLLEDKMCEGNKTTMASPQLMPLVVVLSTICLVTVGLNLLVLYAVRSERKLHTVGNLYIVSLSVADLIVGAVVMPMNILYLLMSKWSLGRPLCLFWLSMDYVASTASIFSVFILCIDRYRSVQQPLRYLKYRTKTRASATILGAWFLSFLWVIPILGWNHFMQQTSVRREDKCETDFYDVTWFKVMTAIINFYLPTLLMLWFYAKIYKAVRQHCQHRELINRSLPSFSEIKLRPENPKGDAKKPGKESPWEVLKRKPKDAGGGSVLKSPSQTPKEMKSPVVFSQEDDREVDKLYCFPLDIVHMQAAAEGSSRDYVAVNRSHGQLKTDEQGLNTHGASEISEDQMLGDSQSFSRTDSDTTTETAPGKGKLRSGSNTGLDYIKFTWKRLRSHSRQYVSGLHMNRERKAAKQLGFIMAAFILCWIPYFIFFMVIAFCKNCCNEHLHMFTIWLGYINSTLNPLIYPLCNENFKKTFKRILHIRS

Turning to `CCCCCNC(=O)/N=C(\N)NCCCc1nnc(N)s1.O=C(O)C(F)(F)F.O=C(O)C(F)(F)F`, the Kd (commonly the equilibrium constant for the complex coming apart) in experiment [1] worked out at 0.6 nM; in experiment [2], 0.09 nM; in experiment [3], 0.052 nM; in experiment [4] it was 4.5 nM; in experiment [5], 0.08 nM; in experiment [8], 0.23 nM. Besides, the figures for the dissociation constant Kd in experiment [9] and in experiment [10] were 0.12 nM and 0.17 nM, respectively. Besides, the pKi (as a rule, the negative decadic logarithm of the Ki, by convention in mol/L) is 5.31 in [1]; 5.47 in experiment [2]; below 5 in [3]; 4.49 in experiment [5]; below 5 in experiment [9]; below 5 in [10]. The Ki (commonly a dissociation constant, usually derived from enzyme kinetics or from competition with a known ligand) in experiment [4] was 6460 nM; in experiment [6] it was above 10000 nM; in experiment [8], 2450 nM. Moreover, the concentration for a half-maximal effect (EC50) (in general, the concentration needed to bring the measured effect to its halfway point) in experiment [7] is above 10000 nM.

Take `C[C@@H](NC(=O)/N=C(\N)NCCCc1ncn[nH]1)c1ccccc1`: the Kd is 0.6 nM in experiment [1]; 0.09 nM in [2]; 0.052 nM in [3]; 4.5 nM in [4]; 0.08 nM in [5]; 0.23 nM in [8]. Also, the Kd in experiment [9] is 0.12 nM; in [10], 0.17 nM. Moreover, the pKi in experiment [1] is 6.07; in experiment [2], 4.76; in experiment [3], above 5; in experiment [5] it was 4.29; in [9] it was below 5; in experiment [10] it was below 5. Besides, the inhibition constant (Ki) in experiment [4] is 7940 nM; in experiment [6] it was above 10000 nM; in [8], 2190 nM. The compound also showed an EC50 in experiment [7] above 10000 nM.

Turning to `CCCCCNC(=O)/N=C(\N)NCCCc1sc(N)nc1C`, the Kd amounted to 0.6 nM in experiment [1]; 0.09 nM in [2]; 0.052 nM in experiment [3]; 0.08 nM in experiment [5]; 0.23 nM in [8]; 0.12 nM in [9]. The compound also showed a Kd in [10] of 0.17 nM. The pKi in experiment [1] is 6.05; in experiment [2], 5.99; in experiment [3] it was below 5; in experiment [5] it was 5.18; in experiment [9], below 5; in experiment [10], below 5. Further, the Ki in experiment [8] was 257 nM.

Regarding `N/C(=N\C(=O)NCc1ccccc1)NCCCc1nnc(N)s1`, the equilibrium dissociation constant (Kd) in [1] was 0.6 nM; in experiment [2], 0.09 nM; in experiment [3], 0.052 nM; in experiment [4], 4.5 nM; in [5], 0.08 nM; in [8] it was 0.23 nM. Moreover, the figures for the Kd in [9] and in [10] were 0.12 nM and 0.17 nM, respectively. Moreover, the pKi in [1] is 5.9; in experiment [2], 5.4; in experiment [3], above 5.5; in [5] it was 4.56; in experiment [9], below 5; in experiment [10], below 5. Besides, the results for the Ki in [4], in experiment [6] and in experiment [8] were 5370 nM, above 10000 nM and 1380 nM, respectively. The EC50 in [7] was above 10000 nM.
